By IC50 is commonly meant the concentration that gives 50% inhibition. Usually half-life stands for the time in which the quantity being followed falls by half. What is called logD is lipophilicity at a set pH, counting ionised and neutral species. Lower therefore signals lower lipophilicity.

Active and inactive are the calls of the source. The calls are words filed in the database; no cut-off is given here. Bounds are passed on as bounds.

Data on seven compounds can be found in ChEMBL document CHEMBL4393663, “Targeting gliomas with triazene-based hybrids: Structure-activity relationship, mechanistic study and stability” (Eur J Med Chem, 2019).

The subject of one data set is GL261. The experiment in a line: Cytotoxicity against mouse GL261 cells assessed as reduction in cell viability incubated for 48 hrs by MTS assay. The format is functional, cell-based. The settings on record: GL261, 48 h. A general note: Tetrazolium assays rely on reduction of a dye to a coloured formazan, in cell work by metabolically active cells.
`CCCC(CCC)C(=O)N(C)/N=N/c1ccc(Br)cc1`: the IC50 was determined as 80.6 µM.

For the compound `CCCC(CCC)C(=O)N(C)/N=N/c1ccc(C)cc1`, the half-maximal inhibitory concentration (IC50) was more than 100 µM.

In the case of `Cn1nnc2c(C(N)=O)ncn2c1=O` [TEMOZOLOMIDE], the IC50 is more than 100 µM.

For `CCCC(=O)N(C)/N=N/c1ccc(C#N)cc1`, the half-inhibitory concentration (IC50) was more than 100 µM.

Turning to `CCCC(CCC)C(=O)N(C)/N=N/c1ccc(C(=O)OC)cc1`, the IC50 turned out to be 6.7 µM.

For the compound `CCC(CC)C(=O)N(C)/N=N/c1ccc(C#N)cc1`, the IC50 was more than 100 µM.

On to `CC(C)C(=O)N(C)/N=N/c1ccc(C#N)cc1`, for which the IC50 is more than 100 µM.

Tested on in a further data set: not listed separately
In words: Stability of the compound in PBS buffer at pH 7.4 assessed as half life by HPLC analysis. The format is physicochemical.
Details: not given
In the case of `CCCC(CCC)C(=O)N(C)/N=N/c1ccc(Br)cc1`, the half-life is 30.4 h.

For the compound `CCCC(CCC)C(=O)N(C)/N=N/c1ccc(C)cc1`, the half-life was 31.3 h.

On to `Cn1nnc2c(C(N)=O)ncn2c1=O` [TEMOZOLOMIDE], for which the half-life is 2 h.

`CCCC(=O)N(C)/N=N/c1ccc(C#N)cc1`: the half-life was more than 40 h.

As for `CCCC(CCC)C(=O)N(C)/N=N/c1ccc(C(=O)OC)cc1`, the half-life was 31.4 h.

Consider `CCC(CC)C(=O)N(C)/N=N/c1ccc(C#N)cc1`, for which the half-life was more than 40 h.

Take `CC(C)C(=O)N(C)/N=N/c1ccc(C#N)cc1`: the half-life is more than 40 h.

The subject of another data set is GL261. In words: Antiinvasive activity in mouse GL261 cells assessed as reduction in cell migration at 10 uM preincubated for 48 hrs and measured after 6 hrs by giemsa staining based Boyden chamber assay. The format is functional.
Details: not given
With `Cn1nnc2c(C(N)=O)ncn2c1=O` [TEMOZOLOMIDE], the result was Active.

As for `CCCC(CCC)C(=O)N(C)/N=N/c1ccc(C(=O)OC)cc1`, the result was Active.

The target in another data set is T1, Histone deacetylase (Homo sapiens) (UniProt Q13547+O15379+Q9UBN7+Q92769+Q9UQL6+Q8WUI4+Q9BY41+Q96DB2+P56524+Q9UKV0+Q969S8). In words: Inhibition of HDAC in human HeLa nuclear extract assessed as enzyme residual activity at 6.25 uM using Boc-Lys(acetyl)-AMC as substrate and measured after 15 mins by fluorescence assay relative to control. The format is cell-free.
Details: not given
In short, it runs like this: (§1)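 Fluorometric HDAC activity kit with HeLa nuclear extract as enzyme source; compounds from 20 mM DMSO stock, tested in duplicate. Deacetylated substrate treated with lysine developer; fluorescence read after 15 min at ex 360/em 460 nm.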
With `CCCC(CCC)C(=O)N(C)/N=N/c1ccc(Br)cc1`, the Activity is 98.9%.

Consider `CCCC(CCC)C(=O)N(C)/N=N/c1ccc(C)cc1`, for which the Activity was 94.5%.

In the case of `CCCC(=O)N(C)/N=N/c1ccc(C#N)cc1`, the Activity stood at 97.1%.

In the case of `CCCC(CCC)C(=O)N(C)/N=N/c1ccc(C(=O)OC)cc1`, the Activity came to 92.9%.

On to `CCC(CC)C(=O)N(C)/N=N/c1ccc(C#N)cc1`, for which the Activity stood at 97.7%.

In the case of `CC(C)C(=O)N(C)/N=N/c1ccc(C#N)cc1`, the Activity was 95.9%.

A further data set has as its target T1, Histone deacetylase (Homo sapiens). The experiment in a line: Inhibition of HDAC in human HeLa nuclear extract assessed as enzyme residual activity at 100 uM using Boc-Lys(acetyl)-AMC as substrate and measured after 15 mins by fluorescence assay relative to control. The format is cell-free.
Details: not given
In short, it runs like this:
as §1
With `CCCC(CCC)C(=O)N(C)/N=N/c1ccc(Br)cc1`, the Activity was determined as 82.5%.

For `CCCC(CCC)C(=O)N(C)/N=N/c1ccc(C)cc1`, the Activity worked out at 89%.

Turning to `CCCC(=O)N(C)/N=N/c1ccc(C#N)cc1`, the Activity was found to be 54.9%.

As to `CCCC(CCC)C(=O)N(C)/N=N/c1ccc(C(=O)OC)cc1`, the Activity was 92.7%.

For `CCC(CC)C(=O)N(C)/N=N/c1ccc(C#N)cc1`, the Activity was determined as 95.1%.

As for `CC(C)C(=O)N(C)/N=N/c1ccc(C#N)cc1`, the Activity is 77.6%.

Tested on in another data set: not listed separately
In words: Drug metabolism assessed as Cu2+-mediated compound decomposition by measuring aniline formation at 33 uM measured at 1 min interval for 30 mins by UV-Vis spectrophotometric analysis.
Details: not given
Summed up:
(§2)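 Decomposition monitored by UV-Vis spectroscopy in methanolic solutions containing Cu2+ or Zn2+.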
For the compound `CCCC(=O)N(C)/N=N/c1ccc(C#N)cc1`, the Drug metabolism result is given as “Metabolite not detected”.

The next data set deals with GL261. In words: Induction of apoptosis in mouse GL261 cells assessed as reduction in cell viability at 10 uM incubated for 48 hrs by annexinV-PE/7-AAD staining based flow cytometric analysis. The format is functional.
Details: not given
Summed up: (§3)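 GL261 cells exposed 48 h; trypsinized adherent cells combined with medium cells, pelleted, resuspended in PBS/1% BSA, stained with annexin V-PE/7-AAD; flow cytometry gating viable (both negative), early apoptotic (annexin+/7-AAD−), late apoptotic/dead (both positive); two readings per sample; three independent experiments in duplicate.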
(In general: Flow cytometry measures light scatter and fluorescence of single cells or particles in a stream.)
On to `CCCC(CCC)C(=O)N(C)/N=N/c1ccc(C(=O)OC)cc1`, for which the result was Active.

The next data set relates to SH-SY5Y. The experiment in a line: Induction of apoptosis in human SH-SY5Y cells assessed as increase in late necrotic cells at 10 uM incubated for 48 hrs by annexinV-PE/7-AAD staining based flow cytometric analysis. It counts as functional, cell-based.
Details: not given
Summed up:
(§4)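 SH-SY5Y cells grown on poly-D-lysine/laminin, differentiated 7 days with 10 µM retinoic acid, then exposed 48 h. Adherent plus floating cells pooled, resuspended in PBS/1% BSA, stained annexin V-PE/7-AAD and counted by flow cytometry into viable, early apoptotic, late apoptotic/necrotic; two readings per sample; three independent experiments in duplicate.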
`Cn1nnc2c(C(N)=O)ncn2c1=O` [TEMOZOLOMIDE]: the result was Active.

On to `CCCC(CCC)C(=O)N(C)/N=N/c1ccc(C(=O)OC)cc1`, for which the result was Active.

The next data set deals with SH-SY5Y. The experiment in a line: Induction of apoptosis in human SH-SY5Y cells assessed as reduction in cell viability at 10 uM incubated for 48 hrs by annexinV-PE/7-AAD staining based flow cytometric analysis. The format is functional.
Details: not given
In short, it runs like this:
as §4
Turning to `Cn1nnc2c(C(N)=O)ncn2c1=O` [TEMOZOLOMIDE], the result was Active.

Regarding `CCCC(CCC)C(=O)N(C)/N=N/c1ccc(C(=O)OC)cc1`, the outcome was Active.

Tested on in another data set: not listed separately
The experiment in a line: Octanol-phosphate buffered saline distribution coefficient, log D of compound at pH 7.4 at 1 mg shake for 30 mins and measured after 48 hrs by HPLC analysis. The format is physicochemical.
Details: not given
For `CCCC(CCC)C(=O)N(C)/N=N/c1ccc(Br)cc1`, the logD at 30 min amounted to 4.81.

Consider `CCCC(CCC)C(=O)N(C)/N=N/c1ccc(C)cc1`, for which the logD at 30 min turned out to be 4.98.

The compound `CCCC(=O)N(C)/N=N/c1ccc(C#N)cc1` came in with a logD at 30 min of 3.19.

Compound `CCCC(CCC)C(=O)N(C)/N=N/c1ccc(C(=O)OC)cc1` came in with a logD at 30 min of 4.7.

On to `CCC(CC)C(=O)N(C)/N=N/c1ccc(C#N)cc1`, for which the log distribution coefficient (logD) at 30 min is 3.76.

Compound `CC(C)C(=O)N(C)/N=N/c1ccc(C#N)cc1` registered a pH-dependent lipophilicity (logD) at 30 min of 2.95.

The test system of another data set is SH-SY5Y. In words: Induction of apoptosis in human SH-SY5Y cells assessed as increase in early apoptotic cells at 10 uM incubated for 48 hrs by annexinV-PE/7-AAD staining based flow cytometric analysis. It counts as functional, cell-based.
Details: not given
Summed up:
as §4
For `Cn1nnc2c(C(N)=O)ncn2c1=O` [TEMOZOLOMIDE], the result was Active.

As to `CCCC(CCC)C(=O)N(C)/N=N/c1ccc(C(=O)OC)cc1`, the outcome was Active.

For another data set, the system named is GL261. In words: Induction of morphological changes in mouse GL261 cells assessed as increase in cell circularity at 10 uM incubated for 48 hrs by Hoechst 33258 staining based fluorescence microscopic analysis.
Details: not given
It counts as functional. In short, it runs like this:
(§5)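 After 48 h exposure, GL261 cells on coverslips fixed in 4% paraformaldehyde, permeabilized (0.1% Triton X-100), blocked 30 min, stained with Alexa Fluor-594 phalloidin and Hoechst 33258; ten random fields at 630×; circularity (4π·area/perimeter²) and aspect ratio traced manually on ≥120 cells per condition; three independent experiments.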
For the compound `Cn1nnc2c(C(N)=O)ncn2c1=O` [TEMOZOLOMIDE], the outcome was inactive.

`CCCC(CCC)C(=O)N(C)/N=N/c1ccc(C(=O)OC)cc1`: the result was Active.

A further data set has as its system GL261. The experiment in a line: Induction of morphological changes in mouse GL261 cells assessed as decrease in cell aspect ratio at 10 uM incubated for 48 hrs by Hoechst 33258 staining based fluorescence microscopic analysis. The format is functional.
Details: not given
In short, it runs like this: as §5
As to `Cn1nnc2c(C(N)=O)ncn2c1=O` [TEMOZOLOMIDE], the result was inactive.

For the compound `CCCC(CCC)C(=O)N(C)/N=N/c1ccc(C(=O)OC)cc1`, the result was Active.

In a further data set the test system is GL261. The experiment in a line: Cytotoxicity against mouse GL261 cells assessed as reduction in cell viability at 0.1 to 100 uM incubated for 48 hrs by MTS assay. The format is functional, cell-based.
Details: not given
For `CCCC(=O)N(C)/N=N/c1ccc(C#N)cc1`, the outcome was inactive.

For `CCC(CC)C(=O)N(C)/N=N/c1ccc(C#N)cc1`, the result was inactive.

As to `CC(C)C(=O)N(C)/N=N/c1ccc(C#N)cc1`, the result was inactive.

Tested on in another data set: not listed separately
The experiment in a line: Drug metabolism assessed as Zn2+-mediated compound decomposition by measuring aniline formation 33 uM measured at 1 min interval for 30 mins by UV-Vis spectrophotometric analysis.
Details: not given
In short, it runs like this:
as §2
For `CCCC(=O)N(C)/N=N/c1ccc(C#N)cc1`, the Drug metabolism result is “Metabolite not detected”.

The target of a further data set is T1, Histone deacetylase (Homo sapiens). In words: Inhibition of HDAC in human HeLa nuclear extract assessed as enzyme residual activity at 25 uM using Boc-Lys(acetyl)-AMC as substrate and measured after 15 mins by fluorescence assay relative to control. It counts as cell-free.
Details: not given
In short, it runs like this:
as §1
For `CCCC(CCC)C(=O)N(C)/N=N/c1ccc(Br)cc1`, the Activity stood at 95.6%.

Regarding `CCCC(CCC)C(=O)N(C)/N=N/c1ccc(C)cc1`, the Activity turned out to be 93.5%.

As for `CCCC(=O)N(C)/N=N/c1ccc(C#N)cc1`, the Activity came to 72.5%.

Regarding `CCCC(CCC)C(=O)N(C)/N=N/c1ccc(C(=O)OC)cc1`, the Activity amounted to 97.3%.

Take `CCC(CC)C(=O)N(C)/N=N/c1ccc(C#N)cc1`: the Activity stood at 97.2%.

With `CC(C)C(=O)N(C)/N=N/c1ccc(C#N)cc1`, the Activity amounted to 92.7%.

Tested on in a further data set: not listed separately
In words: Stability in 80% human plasma assessed as half life by HPLC analysis. It counts as ADME, cell-free.
Details: not given
In short, it runs like this: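 Plasma pooled from 13 donors (heparin), stored at −18 °C, thawed slowly, diluted to 80% v/v with 10 mM PBS pH 7.4 at 37 °C; compound added from 10 mM acetonitrile stock; aliquots taken over time, centrifuged 12000 rpm 10 min, supernatant analyzed by HPLC for half-life; duplicate or triplicate runs.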
In the case of `CCCC(CCC)C(=O)N(C)/N=N/c1ccc(Br)cc1`, the half-life is more than 40 h.

As to `CCCC(CCC)C(=O)N(C)/N=N/c1ccc(C)cc1`, the half-life was more than 40 h.

As to `CCCC(=O)N(C)/N=N/c1ccc(C#N)cc1`, the half-life is 15.2 h.

Regarding `CCCC(CCC)C(=O)N(C)/N=N/c1ccc(C(=O)OC)cc1`, the half-life was more than 40 h.

With `CCC(CC)C(=O)N(C)/N=N/c1ccc(C#N)cc1`, the half-life is more than 40 h.

`CC(C)C(=O)N(C)/N=N/c1ccc(C#N)cc1`: the half-life was 13.9 h.

The next data set concerns GL261. In words: Induction of apoptosis in mouse GL261 cells assessed as increase in early apoptotic cells at 10 uM incubated for 48 hrs by annexinV-PE/7-AAD staining based flow cytometric analysis. It counts as functional, cell-based.
Details: not given
In short, it runs like this: as §3
Regarding `CCCC(CCC)C(=O)N(C)/N=N/c1ccc(C(=O)OC)cc1`, the outcome was Active.
